The target of assay [1] is cAMP-dependent protein kinase catalytic subunit alpha (Rattus norvegicus) (UniProt P27791). The assay can be described thus: In vitro inhibition of cAMP-dependent kinase Protein kinase A isolated from rat brain by 100 uM. A digest of the protocol:
(§1)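 PKA catalytic subunit at 4 ng/mL in 20 mM Tris with 10 μM histone, 100 μM dibutyryl-cAMP and 100 μM [³²P]ATP. Percent inhibition measured at 100 μM test compound.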

Assay [2] has as its target T1, Protein kinase C, PKC; classical (Rattus norvegicus, UniProt P05696+P68403+P63319). The assay can be described thus: In vitro inhibition of [32P] incorporation into histones by rat brain partially purified Protein kinase C in the presence of PMA, [Ca2+] and phosphatidylserine. A digest of the protocol:
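Partially purified rat brain PKC activated by PMA, Ca²⁺ and phosphatidylserine. Read-out is inhibition of ³²P incorporation into histones. Some values are extrapolated.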

For assay [3], the target named is T2, Protein kinase C alpha type (Rattus norvegicus, UniProt P05696). The assay can be described thus: Inhibition of [3H]-phorbol dibutyrate binding to Protein kinase C alpha.
Assay [4] addresses T2, Protein kinase C alpha type. In words: Effect of Phosphatidylserine on inhibition of Protein kinase C alpha.
The target of assay [5] is cAMP-dependent protein kinase catalytic subunit alpha (Rattus norvegicus) (UniProt P27791). In words: (§2) Inhibition of cAMP-dependent kinase PKA(Protein kinase A) catalytic subunit at 100 uM. In outline:
as §1

Assay [6] has as its target T1, Protein kinase C, PKC; classical. In words: Inhibition of PMA and [Ca2+] induced 32P incorporation into histones by partially purified rat brain Protein kinase C. In outline:
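Partially purified rat brain PKC activated by PMA, Ca²⁺ and phosphatidylserine. Read-out is inhibition of ³²P incorporation into histones. IC50 taken from concentration-inhibition curves run up to 100 μM inhibitor. Some values are extrapolated.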

The target in assay [7] is cAMP-dependent protein kinase catalytic subunit alpha (Rattus norvegicus) (UniProt P27791). In words: Inhibition of cAMP-dependent kinase PKA (Protein kinase A) catalytic subunit at 100 uM. In outline:
as §1

For assay [8], the target named is cAMP-dependent protein kinase catalytic subunit alpha (Rattus norvegicus, UniProt P27791). The assay is described as §2.

pIC50, pKi: −log10 of the molar value.

As for `CCCCCCCCCCCCC(=O)N1CCCCC1CNC(=O)[C@@H](N)CO` (some centres not stated), the inhibition in assay [1] stood at 0%. In assay [2], the IC50 came to 45 µM.

The compound `CCCCCCCCCCCCCC(=O)N1CCCCC1CNC(=O)[C@@H](N)CCCCN` (some centres not stated) returned an inhibition in assay [1] of 0%. The concentration for half-maximal inhibition (IC50) in assay [2] stood at 48 µM. As to `CCCCCCCCCCCCC(=O)N1CCCCC1CNC(=O)[C@@H](N)CCCCN` (some centres not stated), the inhibition in assay [1] is 0%. For the same compound, in assay [3], the pIC50 was 4.64. For the same compound, the IC50 in assay [2] amounted to 20 µM. The compound further gave a negative logarithm of the Ki (pKi) in assay [4] of 4.92. In the case of `CCCCCCCCCCCCCCC(=O)N1CCCCC1CNC(=O)[C@@H](N)CCCCN` (some centres not stated), the inhibition in assay [5] is 0%. Also, the half-inhibitory concentration (IC50) in assay [6] was 38 µM. In turn, `CCCCCCCCCCCCC(=O)N1CCCCC1CNC(=O)[C@@H](N)CCCN=C(N)N` (some centres not stated) gave an inhibition in assay [1] of 0%. Further, in assay [2], the half-inhibitory concentration (IC50) was found to be 72 µM.

In assay [1], `CCCCCCCCCCCCC(=O)N1CCCCC1CNC(=O)[C@@H](N)CCC(=O)OCc1ccccc1` (some centres not stated) returned an inhibition of 0%. The IC50 in assay [2] is 92 µM.

In assay [1], `CCCCCCCCCCCCC(=O)N1CCCCC1CNC(=O)[C@@H](N)CCC(N)=O` (some centres not stated) came in with an inhibition of 0%. In addition, the IC50 in assay [2] is 72 µM. In the case of `CCCCCCCCCCCCCCCC(=O)N1CCCCC1CNC(=O)[C@@H](N)CCCCN` (some centres not stated), the inhibition in assay [1] worked out at 0%. Also, the IC50 in assay [2] was determined as 45 µM. In the same order, the values of `CCCCCCCCCCCCCCCCC(=O)N1CCCCC1CNC(=O)[C@@H](N)CCCCN` (some centres not stated) are 0% and 46 µM. In the same order, the values of `CCCCCCCCCCCC(=O)N1CCCCC1CNC(=O)[C@@H](N)CCCCN` (some centres not stated) are 0% and 102 µM.

In turn, `CCCCCCC(=O)N1CCCCC1CNC(=O)[C@@H](N)CCCCN` (some centres not stated) displayed an inhibition in assay [1] of 0%. On the same count and under the same terms, the result for `CCCCCCCCCCCCC(=O)N1CCCCC1CNC(=O)[C@@H](N)CCC(=O)O` (some centres not stated) reads 0%. In the case of `CCCCCCCCCCCCCC(=O)N1CCCCC1CN` (configuration not stated), in assay [6], the IC50 stood at 36 µM. The compound also yielded an inhibition in assay [7] of 46%. `CCCCCCCCCCCCC/C=C/[C@@H](O)[C@@H](N)CO` [SPHINGOSINE] showed a pIC50 in assay [8] of 4.01. In assay [2], the concentration for half-maximal inhibition (IC50) is 57 µM. Take `CCCCCCCCCCCCC(=O)N1CCCCC1CNC(=O)[C@@H](N)CCSC` (some centres not stated): in assay [1], the inhibition was 0%. In addition, the IC50 in assay [2] is 159 µM.

As to `CCCCCCCCCCC(=O)N1CCCCC1CNC(=O)[C@@H](N)CCCCN` (some centres not stated), the inhibition in assay [1] came out at 0%. Moreover, in assay [2], the IC50 is 299 µM.

The compound `CCCCCCCCC(=O)N1CCCCC1CNC(=O)[C@@H](N)CCCCN` (some centres not stated) returned an inhibition in assay [1] of 0%. Consider `CCCCCCCCCCCCC(=O)N1CCCCC1CNC(=O)[C@H](C)N` (some centres not stated), for which, in assay [1], the inhibition is 0%. Moreover, the IC50 in assay [2] was 52 µM. In the same order, the values of `CCCCCCCCCCCCCCCCCC(=O)N1CCCCC1CNC(=O)[C@@H](N)CCCCN` (some centres not stated) are 38% and 36 µM. `CCCCCCCCCCCCC(=O)N1CCCCC1CNC(=O)[C@@H](N)CC(C)C` (some centres not stated) showed an inhibition in assay [5] of 0%. In assay [6], this compound registered an IC50 of 154 µM. Compound `CCCCCCCCCCCCC(=O)N1CCCCC1CNC(=O)[C@@H](N)Cc1ncc[nH]1` (some centres not stated) showed an inhibition in assay [1] of 0%. Besides, the IC50 in assay [2] amounted to 60 µM. In the same order, the values of `CCCCCCCCCCCCC(=O)N1CCCCC1CNC(=O)CN` (configuration not stated) are 0% and 51 µM. `CCCCCCCCCCCCC(=O)N1CCCCC1CNC(=O)[C@H](N)CCCCN` (some centres not stated) had an inhibition in assay [1] of 0%. Besides, in assay [2], the IC50 amounted to 34 µM. In assay [1], `CCCCCCCCCCCCC(=O)N1CCCCC1CNC(=O)[C@@H](N)CCCN` (some centres not stated) displayed an inhibition of 0%. The IC50 in assay [2] was found to be 23 µM.

One may read the inhibition as the share of the control response that was lost under treatment. A lower inhibition goes with a response near the control. What is called IC50 is the point on the concentration scale where inhibition reaches its midpoint. What is called pIC50 is the IC50 on a negative log10 scale, so that one unit is a factor of ten. As a reminder, the pKi is −log10 of the Ki, conventionally taken in molar units. Low values mean a high Ki, high ones a low Ki.

The values are drawn from ChEMBL document CHEMBL1125218, “Substituted 2-(aminomethyl)piperidines: a novel class of selective protein kinase C inhibitors” (J Med Chem, 1991).
